Experimental data as given in ChEMBL document CHEMBL1137992, “Long hydrocarbon chain keto diols and diacids that favorably alter lipid disorders in vivo” (J Med Chem, 2004).

Experiments:
Assay type in all cases: functional
[1] = test system: Rattus norvegicus; experiment: Percent decrease in nonesterified fatty acids in obese Zucker rats after 1 week of treatment at a dose of 30 mg/kg/day; design: scale not given: the % may be the effect or the level left
Procedure, shortened: (§1)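 Female Zucker fatty rats [Crl:(Zuc)-faBR], 10–12 weeks, 400–500 g, acclimated 7 days on chow. Compound or vehicle (20% EtOH/80% PEG-200) given by daily oral gavage for 2 weeks, 0–100 mg/kg/day. After a 6 h fast, blood was taken before dosing, at 1 wk and at 2 wk. Serum lipids, NEFA and insulin (ELISA) were measured; glucose by glucometer. HDL/non-HDL-C came from Superose 6 gel-filtration profiles. Values are % change from pretreatment, mean ± SEM.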

[2] = test system: Rattus norvegicus; experiment: Percent increase in HDL-cholesterol in obese Zucker rats after 2 weeks of treatment at a dose of 10 mg/kg/day; procedure, shortened: as §1
[3] = test system: Rattus norvegicus; experiment: Percent increase in HDL-cholesterol in obese Zucker rats after 1 week of treatment at a dose of 10 mg/kg/day; procedure, shortened: as §1
[4] = test system: Rattus norvegicus; experiment: Percent decrease in HDL-cholesterol in obese Zucker rats after 2 weeks of treatment at a dose of 0 mg/kg/day; design: scale not given: the % may be the effect or the level left; procedure, shortened: as §1
[5] = test system: Rattus norvegicus; experiment: Percent increase in non-HDL-cholesterol in obese Zucker rats after 2 weeks of treatment at a dose of 30 mg/kg/day; procedure, shortened: as §1
[6] = test system: Rattus norvegicus; experiment: Percent increase in triglycerides in obese Zucker rats after 1 week of treatment at a dose of 0 mg/kg/day; procedure, shortened: as §1
[7] = test system: Rattus norvegicus; experiment: Percent decrease in HDL-cholesterol in obese Zucker rats after 1 week of treatment at a dose of 3 mg/kg/day; design: scale not given: the % may be the effect or the level left; procedure, shortened: as §1
[8] = test system: Rattus norvegicus; experiment: Percent increase in non-HDL-cholesterol in obese Zucker rats after 1 week of treatment at a dose of 0 mg/kg/day; procedure, shortened: as §1
[9] = test system: Rattus norvegicus; experiment: Percent increase in nonesterified fatty acids in obese Zucker rats after 2 weeks of treatment at a dose of 100 mg/kg/day; procedure, shortened: as §1
[10] = test system: Rattus norvegicus; experiment: Amount of non-HDL-cholesterol in obese Zucker rats after 1 week of treatment at a dose of 100 mg/kg/day
Procedure, shortened: (§2)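 Female Zucker fatty rats [Crl:(Zuc)-faBR], 10–12 weeks old (400–500 g), dosed once daily by oral gavage in 20% EtOH/80% PEG-200 (dose volume 0.25% of body weight). Rats were fasted 6 h and bled before dosing and at day 7 (orbital plexus), and at day 14 (cardiac puncture). Serum cholesterol fractions came from Superose 6 gel-filtration lipoprotein profiles (% peak area × serum total cholesterol). Values are mean ± SEM.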

[11] = test system: Rattus norvegicus; experiment: Amount of non-HDL-cholesterol in obese Zucker rats at pre-treatment at a dose of 10 mg/kg/day
Procedure, shortened: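 Female obese Zucker fatty rats [Crl:(Zuc)-faBR], 10–12 weeks old (400–500 g), on chow. Compound in 20% EtOH/80% PEG-200 (v/v) given by daily oral gavage. After a 6-h fast, serum was taken before dosing and at 7 days (orbital plexus), and at 14 days (cardiac puncture). Lipoprotein cholesterol came from Superose 6HR gel-filtration profiles × serum total cholesterol. Mean ± SEM.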

[12] = test system: Rattus norvegicus; experiment: Amount of non-HDL-cholesterol in obese Zucker rats after 2 weeks of treatment at a dose of 10 mg/kg/day; procedure, shortened: as §2
[13] = test system: Rattus norvegicus; experiment: Percent decrease in HDL-cholesterol in obese Zucker rats after 2 weeks of treatment at a dose of 3 mg/kg/day; design: scale not given: the % may be the effect or the level left; procedure, shortened: as §1
[14] = test system: Rattus norvegicus; experiment: Percent decrease in nonesterified fatty acids in obese Zucker rats after 1 week of treatment at a dose of 10 mg/kg/day; design: scale not given: the % may be the effect or the level left; procedure, shortened: as §1
[15] = test system: Rattus norvegicus; experiment: Percent decrease in nonesterified fatty acids in obese Zucker rats after 2 weeks of treatment at a dose of 30 mg/kg/day; design: scale not given: the % may be the effect or the level left; procedure, shortened: as §1
[16] = test system: Rattus norvegicus; experiment: Percent increase in glucose in obese Zucker rats after 2 weeks of treatment at a dose of 3 mg/kg/day; procedure, shortened: as §1
[17] = test system: Rattus norvegicus; experiment: Percent decrease in non-HDL-cholesterol in obese Zucker rats after 1 week of treatment at a dose of 30 mg/kg/day; design: scale not given: the % may be the effect or the level left; procedure, shortened: as §1
[18] = test system: Rattus norvegicus; experiment: Percent decrease in nonesterified fatty acids in obese Zucker rats after 2 weeks of treatment at a dose of 100 mg/kg/day; design: scale not given: the % may be the effect or the level left; procedure, shortened: as §1
[19] = test system: Rattus norvegicus; experiment: Percent decrease in insulin in obese Zucker rats after 1 week of treatment at a dose of 100 mg/kg/day; design: scale not given: the % may be the effect or the level left; procedure, shortened: as §1
[20] = test system: Rattus norvegicus; experiment: Percent decrease in nonesterified fatty acids in obese Zucker rats after 1 week of treatment at a dose of 3 mg/kg/day; design: scale not given: the % may be the effect or the level left; procedure, shortened: as §1
[21] = test system: Rattus norvegicus; experiment: Percent decrease in nonesterified fatty acids in obese Zucker rats after 2 weeks of treatment at a dose of 10 mg/kg/day; design: scale not given: the % may be the effect or the level left; procedure, shortened: as §1
[22] = test system: Rattus norvegicus; experiment: Percent increase in insulin in obese Zucker rats after 2 weeks of treatment at a dose of 30 mg/kg/day; procedure, shortened: as §1
[23] = test system: Rattus norvegicus; experiment: Percent decrease in triglycerides in obese Zucker rats after 2 weeks of treatment at a dose of 30 mg/kg/day; design: scale not given: the % may be the effect or the level left; procedure, shortened: as §1
[24] = test system: Rattus norvegicus; experiment: Percent decrease in nonesterified fatty acids in obese Zucker rats after 2 weeks of treatment at a dose of 3 mg/kg/day; design: scale not given: the % may be the effect or the level left; procedure, shortened: as §1
[25] = test system: Rattus norvegicus; experiment: Percentage change of HDL cholesterol levels in obese female Zucker rats after 2 weeks of pre-treatment at a dose of 100 mg/kg/day
Procedure, shortened: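 Obese female Zucker fatty rats were gavaged once daily with 30 or 100 mg/kg/day in 20% EtOH/80% PEG-200 for 2 weeks. Sera were collected after a 6 h fast, before dosing, at 1 week (orbital plexus) and at 2 weeks (cardiac puncture). HDL-C was total cholesterol multiplied by HDL area fraction from gel-filtration lipoprotein profiles. Reported as % change from pretreatment ± SEM.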

[26] = test system: Rattus norvegicus; experiment: Amount of triglycerides in obese Zucker rats at pre-treatment at a dose of 100 mg/kg/day
Procedure, shortened: (§3)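 Female Zucker fatty rats [Crl:(Zuc)-faBR], 10–12 weeks old (400–500 g), dosed once daily by oral gavage in 20% EtOH/80% PEG-200 for up to 14 days. After a 6-h fast, serum was taken pre-dose, at day 7 (orbital venous plexus, O2/CO2 anaesthesia) and at day 14 (cardiac puncture), stored at −80 °C, and assayed on a Hitachi 912 automatic analyzer. Mean ± SEM.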

[27] = test system: Rattus norvegicus; experiment: Amount of triglycerides in obese Zucker rats after 2 weeks of treatment at a dose of 0 mg/kg/day; procedure, shortened: as §3
[28] = test system: Rattus norvegicus; experiment: Percent decrease in non-HDL-cholesterol in obese Zucker rats after 1 week of treatment at a dose of 100 mg/kg/day; design: scale not given: the % may be the effect or the level left; procedure, shortened: as §1
[29] = test system: Rattus norvegicus; experiment: Percent decrease in insulin in obese Zucker rats after 1 week of treatment at a dose of 10 mg/kg/day; design: scale not given: the % may be the effect or the level left; procedure, shortened: as §1
[30] = test system: Rattus norvegicus; experiment: Amount of glucose in obese Zucker rats at pre-treatment at a dose of 30 mg/kg/day
Procedure, shortened: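 Female Zucker fatty rats [Crl:(Zuc)-faBR], 10–12 weeks old (400–500 g), gavaged daily with vehicle (20% EtOH/80% PEG-200, 0.25% of body weight) or compound. After a 6-h fast, blood glucose was read by glucometer from tail-prick blood of unanesthetized rats before dosing and after 1 and 2 weeks. Values are mean ± SEM.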

[31] = test system: Rattus norvegicus; experiment: Amount of HDL-cholesterol in obese Zucker rats at pre-treatment at a dose of 0 mg/kg/day; procedure, shortened: as §2
[32] = test system: Rattus norvegicus; experiment: Percent decrease in triglycerides in obese Zucker rats after 1 week of treatment at a dose of 100 mg/kg/day; design: scale not given: the % may be the effect or the level left; procedure, shortened: as §1
[33] = test system: Rattus norvegicus; experiment: Amount of nonesterified fatty acids in obese Zucker rats after 2 weeks of treatment at a dose of 30 mg/kg/day; procedure, shortened: as §3

| SMILES | Activity [1] [%] | Activity [2] [%] | Activity [3] [%] | Activity [4] [%] | Activity [6] [%] | Activity [8] [%] | Activity [10] [mg/dL] | Activity [11] [mg/dL] | Activity [12] [mg/dL] | Activity [14] [%] | Activity [17] [%] | Activity [18] [%] | also measured |
| --- | --- | --- | --- | --- | --- | --- | --- | --- | --- | --- | --- | --- | --- |
| CC(C)(CO)CCCCC(=O)CCCCC(C)(C)CO | -21 | 15 | 13 | -15 | 19 | 44 | 23 | 25 | 25 | -18 |  |  | Activity [5]: 27%; Activity [7]: -10%; Activity [9]: -33%; Activity [13]: -19% |
| CC(C)(CCCCCC(=O)CCCCCC(C)(C)C(=O)O)C(=O)O |  | 60 | 58 | -9 | 18 | 45 |  |  |  | -17 | -48 | -52 | Activity [15]: -49%; Activity [16]: 8%; Activity [19]: -46%; Activity [20]: -15%; Activity [21]: -21%; Activity [22]: -21%; Activity [23]: -52%; Activity [24]: -23% |
| CC(C)(CCCCC(=O)CCCCC(C)(C)C(=O)O)C(=O)O | -29 |  |  |  |  |  | 18 | 40 | 27 |  | -23 | -45 | Change [25]: 78%; Activity [26]: 964 mg/dL; Activity [27]: 1140 mg/dL; Activity [28]: -42%; Activity [29]: -27%; Activity [30]: 103 mg/dL; Activity [31]: 39 mg/dL; Activity [32]: -60%; Activity [33]: 1.1 mg/dL |
